In ChEMBL document CHEMBL1149562, “Identification and optimization of novel 1,3,4-oxadiazole EP1 receptor antagonists” (Bioorg Med Chem Lett, 2007):

Experiments:
[1] = molecular target: T1, Prostaglandin E2 receptor EP1 subtype (Homo sapiens, UniProt P34995); test: Displacement of [3H]PGE2 from human recombinant EP1 receptor expressed in CHO cell membrane; format: cell membranes
T1 sequence (P34995 whole entry): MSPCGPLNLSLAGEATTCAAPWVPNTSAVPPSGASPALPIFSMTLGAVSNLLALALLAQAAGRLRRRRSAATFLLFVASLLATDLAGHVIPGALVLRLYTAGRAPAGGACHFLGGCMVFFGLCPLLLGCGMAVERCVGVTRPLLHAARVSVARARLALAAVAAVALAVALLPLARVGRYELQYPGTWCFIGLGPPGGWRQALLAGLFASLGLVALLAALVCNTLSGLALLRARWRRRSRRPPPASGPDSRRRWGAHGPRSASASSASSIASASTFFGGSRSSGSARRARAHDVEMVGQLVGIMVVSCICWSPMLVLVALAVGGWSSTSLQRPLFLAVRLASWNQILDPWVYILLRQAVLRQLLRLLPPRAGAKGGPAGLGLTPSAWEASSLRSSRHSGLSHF
In short: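 Radioligand binding using [3H]-PGE2 on membranes of CHO cells expressing recombinant human EP1 receptor; affinity expressed as pIC50. Values are means of at least three experiments.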

[2] = molecular target: T1, Prostaglandin E2 receptor EP1 subtype; test: Antagonist activity at human recombinant EP1 receptor expressed in CHO cells assessed as inhibition of PGE2-induced calcium mobilization by FLIPR; format: functional, cell-based
In short: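 Functional antagonism in CHO cells expressing recombinant human EP1 receptor; blockade of PGE2-driven intracellular Ca2+ mobilization read by FLIPR, reported as pKi. Values are means of at least three experiments, with some from two.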

Cc1ccc(S(=O)(=O)N(CC(=O)NCCc2ccc(Cl)cc2)c2ccccc2C)cc1
IC50 ([1]; read-out: Log IC50 (converted)): 251 nM

CCOc1ccc(Cc2nnc(CN(c3cccc(Cl)c3C)S(=O)(=O)c3ccc(C)cc3)o2)cc1
IC50 ([1]; read-out: Log IC50 (converted)): 3.98 nM
Ki [2]: 50.1 nM

CCc1ccccc1N(Cc1nnc(Cc2ccccc2)o1)S(=O)(=O)c1ccc(C)cc1
IC50 ([1]; read-out: Log IC50 (converted)): 1000 nM
Ki [2]: 398 nM

CCc1ccccc1N(Cc1nnc(Cc2ccc(OC)cc2)o1)S(=O)(=O)c1ccc(C)cc1
IC50 ([1]; read-out: IC50): 126 nM
Ki [2]: 631 nM

CCOc1ccc(Cc2nnc(CN(c3ccccc3CC)S(=O)(=O)c3ccc(C)cc3)o2)cc1
IC50 ([1]; read-out: Log IC50 (converted)): 126 nM
Ki [2]: 39.8 nM

COc1ccc(Cc2nnc(CN(c3cccc(C(F)(F)F)c3C)S(=O)(=O)c3ccc(C)cc3)o2)cc1
IC50 ([1]; read-out: Log IC50 (converted)): 63.1 nM
Ki [2]: 398 nM

Cc1ccc(S(=O)(=O)N(Cc2nnc(Cc3ccc(C(F)(F)F)cc3)o2)c2cccc(Cl)c2C)cc1
IC50 ([1]; read-out: Log IC50 (converted)): 50.1 nM
Ki [2]: 158 nM

Cc1ccc(S(=O)(=O)N(Cc2nnc(Cc3ccccc3Cl)o2)c2cccc(Cl)c2C)cc1
IC50 ([1]; read-out: Log IC50 (converted)): 79.4 nM
Ki [2]: 398 nM

Cc1ccc(S(=O)(=O)N(Cc2nnc(Cc3cccc(Cl)c3)o2)c2cccc(Cl)c2C)cc1
IC50 ([1]; read-out: Log IC50 (converted)): 158 nM
Ki [2]: 2000 nM

Cc1ccc(S(=O)(=O)N(Cc2nnc(Cc3c(Cl)cccc3Cl)o2)c2cccc(Cl)c2C)cc1
IC50 ([1]; read-out: Log IC50 (converted)): 63.1 nM
Ki [2]: 501 nM

Cc1ccc(S(=O)(=O)N(Cc2nnc(Cc3ccc(Cl)cc3Cl)o2)c2cccc(Cl)c2C)cc1
IC50 ([1]; read-out: Log IC50 (converted)): 63.1 nM
Ki [2]: 1000 nM

COc1ccc(Nc2nnc(CN(c3cccc(Cl)c3Cl)S(=O)(=O)c3ccc(C(F)(F)F)cc3)o2)cc1
IC50 ([1]; read-out: Log IC50 (converted)): 7.94 nM
Ki [2]: 63.1 nM

COc1ccc(Cc2nnc(CN(c3cccc(Cl)c3Cl)S(=O)(=O)c3ccc(Cl)cc3)o2)cc1
IC50 ([1]; read-out: Log IC50 (converted)): 20 nM
Ki [2]: 63.1 nM

CCc1ccccc1N(Cc1nnc(COc2ccc(OC)cc2)o1)S(=O)(=O)c1ccc(C)cc1
IC50 ([1]; read-out: Log IC50 (converted)): 25.1 nM
Ki [2]: 126 nM

CCc1ccccc1N(Cc1nnc(CNc2ccc(OC)cc2)o1)S(=O)(=O)c1ccc(C)cc1
IC50 ([1]; read-out: Log IC50 (converted)): 501 nM
Ki [2]: 794 nM

CCOc1ccc(Cc2nnc(CN(c3cccc(Cl)c3Cl)S(=O)(=O)c3ccc(C(F)(F)F)cc3)o2)cc1
IC50 ([1]; read-out: Log IC50 (converted)): 2.51 nM
Ki [2]: 6.31 nM

COc1ccc(NCc2nnc(CN(c3cccc(Cl)c3C)S(=O)(=O)c3ccc(C)cc3)o2)cc1
IC50 ([1]; read-out: Log IC50 (converted)): 20 nM
Ki [2]: 79.4 nM

COc1ccc(Nc2nnc(CN(c3cccc(Cl)c3C)S(=O)(=O)c3ccc(C)cc3)o2)cc1
IC50 ([1]; read-out: Log IC50 (converted)): 31.6 nM
Ki [2]: 79.4 nM

Cc1ccc(S(=O)(=O)N(Cc2nnc(Cc3ccccc3F)o2)c2cccc(Cl)c2C)cc1
IC50 ([1]; read-out: Log IC50 (converted)): 501 nM
Ki [2]: 631 nM

CCc1ccccc1N(CC(=O)NCc1ccc(OC)cc1)S(=O)(=O)c1ccc(C)cc1
IC50 ([1]; read-out: IC50): 25 nM

CCc1ccccc1N(CC(=O)NCCc1ccc(OC)c(OC)c1)S(=O)(=O)c1ccc(C)cc1
IC50 ([1]; read-out: Log IC50 (converted)): 7.94 nM

CCc1ccccc1N(CC(=O)OCc1ccc(OC)cc1)S(=O)(=O)c1ccc(C)cc1
IC50 ([1]; read-out: IC50): 63 nM

CCc1ccccc1N(Cc1nnc(Oc2ccc(OC)cc2)o1)S(=O)(=O)c1ccc(C)cc1
IC50 ([1]; read-out: Log IC50 (converted)): > 1000 nM
Ki [2]: 100 nM

COc1ccc(Nc2nnc(CN(c3cccc(Cl)c3Cl)S(=O)(=O)c3ccc(C)cc3)o2)cc1
IC50 ([1]; read-out: Log IC50 (converted)): 39.8 nM
Ki [2]: 50.1 nM

Cc1ccc(S(=O)(=O)N(Cc2nnc(Cc3ccc(F)cc3)o2)c2cccc(Cl)c2C)cc1
IC50 ([1]; read-out: Log IC50 (converted)): 200 nM
Ki [2]: 501 nM

COc1ccc(Cc2nnc(CN(c3cccc(Cl)c3C)S(=O)(=O)c3ccc(C)cc3)o2)cc1
IC50 ([1]; read-out: Log IC50 (converted)): 6.31 nM
Ki [2]: 39.8 nM

COc1ccc(Cc2nnc(CN(c3cccc(Cl)c3Cl)S(=O)(=O)c3ccc(C)cc3)o2)cc1
IC50 ([1]; read-out: Log IC50 (converted)): 7.94 nM
Ki [2]: 39.8 nM

Cc1ccc(S(=O)(=O)N(Cc2nnc(Cc3cccc(F)c3)o2)c2cccc(Cl)c2C)cc1
IC50 ([1]; read-out: Log IC50 (converted)): 316 nM
Ki [2]: 501 nM

CCc1ccccc1N(Cc1nnc(Cc2ccc(Cl)cc2)o1)S(=O)(=O)c1ccc(C)cc1
IC50 ([1]; read-out: Log IC50 (converted)): 398 nM
Ki [2]: 316 nM

Cc1ccc(S(=O)(=O)N(Cc2nnc(Cc3ccc(N(C)C)cc3)o2)c2cccc(Cl)c2C)cc1
IC50 ([1]; read-out: Log IC50 (converted)): 12.6 nM
Ki [2]: 20 nM

CCOc1ccc(Cc2nnc(CN(c3cccc(Cl)c3Cl)S(=O)(=O)c3ccc(C)cc3)o2)cc1
IC50 ([1]; read-out: Log IC50 (converted)): 6.31 nM
Ki [2]: 31.6 nM
